From paper PMC3038628 (Journal of molecular biology, 2010)
One block for each molecule: values may come before it.

Tests used:
[1] = FRET assay of NBD-Toc transfer from α-TTP variants to SUVs; assay type: biochemical; conditions: for Rate of NBD-Toc transfer to SUV, Rate: PC vesicles, 0.225 μM NBD-Toc, 2 μM α-TTP, 100 μM vesicles, room temperature; for Rate of NBD-Toc transfer to SUV, Rate^mut/Rate^wt: relative to wild type
Method in brief: (§1)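 Each protein (4 μM) was preloaded with 0.45 μM NBD-Toc for 15 min in SET buffer (pH 7.4). It was then stopped-flow mixed at room temperature with 200 μM acceptor vesicles of 97% liver PC and 3% TRITC-PE (finals 0.225 μM, 2 μM, 100 μM). Vesicles were sonicated SUVs (~60 nm) or extruded LUVs (150 nm). NBD quench was normalised to initial fluorescence and fitted single-exponentially.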

[2] = FRET assay of NBD-Toc transfer from α-TTP variants to LUVs; assay type: biochemical; conditions: for Rate of NBD-Toc transfer to LUV, Rate: PC vesicles, 0.225 μM NBD-Toc, 2 μM α-TTP, 100 μM vesicles, room temperature; for Rate of NBD-Toc transfer to LUV, Rate^mut/Rate^wt: relative to wild type
Method in brief: as §1

[3] = Dual polarization interferometry of protein adsorption to immobilized bilayer; assay type: binding; conditions: for Ads^mut/Ads^wt (0.50 μM injection): 0.50 μM protein injection; for Ads^mut/Ads^wt (1.0 μM injection): 1.0 μM protein injection; for Adsorption/binding to immobilized bilayers by DPI, % of wild type: injection concentration not stated
Method in brief: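 Recombinant α-TTP (E. coli BL21(DE3), glutathione affinity, thrombin-cleaved) was dialysed 1 h at 4 °C into pH 7.4 phosphate/137 mM NaCl buffer. It was injected at 25 μl/min for 8 min over a 90:10 DOPC:DOPS bilayer on a silicon oxynitride chip at 20 °C. Adsorbed mass was measured at 0.5 and 1.0 μM in quadruplicate, two channels each. Kd came from fitting Bmax against concentration.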

- Adsorption/binding to immobilized bilayers by DPI, % of wild type [3]: 123%
B1: K211A: α-TTP mutant, surface Lys211 (helix A10) to Ala (protein, UniProt P49638 1-278, looked up, variant K211A)
Alpha-tocopherol transfer …: MAEARSQPSAGPQLNALPDHSPLLQPGLAALRRRAREAGVPLAPLPLTDSFLLRFLRARDFDLDLAWRLLKNYYKWRAECPEISADLHPRSIIGLLKAGYHGVLRSRDPTGSKVLIYRIAHWDPKVFTAYDVFRVSLITSELIVQEVETQRNGIKAIFDLEGWQFSHAFQITPSVAKKIAAVLTDSFPLKVRGIHLINEPVIFHAVFSMIAPFLTEKIKERIHMHGNNYKQSLLQHFPDILPLEYGGEEFSMEDICQEWTNFIMKSEDYLSSISESIQ
- Rate of NBD-Toc transfer to SUV, Rate [1]: 0.105 ± 0.008 s⁻¹
- Rate of NBD-Toc transfer to SUV, Rate^mut/Rate^wt [1]: 83%
- Rate of NBD-Toc transfer to LUV, Rate [2]: 0.011 ± 0.001 s⁻¹
- Rate of NBD-Toc transfer to LUV, Rate^mut/Rate^wt [2]: 69%
- Ads^mut/Ads^wt (0.50 μM injection) [3]: 1.23
- Ads^mut/Ads^wt (1.0 μM injection) [3]: 0.95

- Adsorption/binding to immobilized bilayers by DPI, % of wild type [3]: ~ 150%
- Binding to immobilized bilayers, % of WT ([3]; printed "for LUVs"): 150%
- Binding to immobilized bilayers, % of WT ([3]; printed "for SUVs"): 158%
B2: R192H: naturally-occurring α-TTP mutant associated with heritable mild vitamin E deficiency in humans (protein, UniProt P49638 1-278, looked up, variant R192H)
Alpha-tocopherol transfer …: MAEARSQPSAGPQLNALPDHSPLLQPGLAALRRRAREAGVPLAPLPLTDSFLLRFLRARDFDLDLAWRLLKNYYKWRAECPEISADLHPRSIIGLLKAGYHGVLRSRDPTGSKVLIYRIAHWDPKVFTAYDVFRVSLITSELIVQEVETQRNGIKAIFDLEGWQFSHAFQITPSVAKKIAAVLTDSFPLKVHGIHLINEPVIFHAVFSMIKPFLTEKIKERIHMHGNNYKQSLLQHFPDILPLEYGGEEFSMEDICQEWTNFIMKSEDYLSSISESIQ
- Rate of NBD-Toc transfer to SUV, Rate [1]: 0.106 ± 0.008 s⁻¹
- Rate of NBD-Toc transfer to SUV, Rate^mut/Rate^wt [1]: 83%
- Rate of NBD-Toc transfer to LUV, Rate [2]: 0.012 ± 0.003 s⁻¹
- Rate of NBD-Toc transfer to LUV, Rate^mut/Rate^wt [2]: 75%
- Ads^mut/Ads^wt (0.50 μM injection) [3]: 1.58
- Ads^mut/Ads^wt (1.0 μM injection) [3]: 1.50

B3: F165D/M209D: α-TTP double mutant (protein, UniProt P49638 1-278, looked up, variant F165D M209D)
Alpha-tocopherol transfer …: MAEARSQPSAGPQLNALPDHSPLLQPGLAALRRRAREAGVPLAPLPLTDSFLLRFLRARDFDLDLAWRLLKNYYKWRAECPEISADLHPRSIIGLLKAGYHGVLRSRDPTGSKVLIYRIAHWDPKVFTAYDVFRVSLITSELIVQEVETQRNGIKAIFDLEGWQDSHAFQITPSVAKKIAAVLTDSFPLKVRGIHLINEPVIFHAVFSDIKPFLTEKIKERIHMHGNNYKQSLLQHFPDILPLEYGGEEFSMEDICQEWTNFIMKSEDYLSSISESIQ
- Rate of NBD-Toc transfer to SUV, Rate [1]: 0.034 ± 0.003 s⁻¹
- Rate of NBD-Toc transfer to SUV, Rate^mut/Rate^wt [1]: 27%
- Rate of NBD-Toc transfer to LUV, Rate [2]: 0.010 ± 0.001 s⁻¹
- Rate of NBD-Toc transfer to LUV, Rate^mut/Rate^wt [2]: 62%
- Ads^mut/Ads^wt (0.50 μM injection) [3]: 0.01
- Ads^mut/Ads^wt (1.0 μM injection) [3]: 0.18

B4: V206A: α-TTP mutant, Val206 to Ala (protein, UniProt P49638 1-278, looked up, variant V206A)
Alpha-tocopherol transfer …: MAEARSQPSAGPQLNALPDHSPLLQPGLAALRRRAREAGVPLAPLPLTDSFLLRFLRARDFDLDLAWRLLKNYYKWRAECPEISADLHPRSIIGLLKAGYHGVLRSRDPTGSKVLIYRIAHWDPKVFTAYDVFRVSLITSELIVQEVETQRNGIKAIFDLEGWQFSHAFQITPSVAKKIAAVLTDSFPLKVRGIHLINEPVIFHAAFSMIKPFLTEKIKERIHMHGNNYKQSLLQHFPDILPLEYGGEEFSMEDICQEWTNFIMKSEDYLSSISESIQ
- Rate of NBD-Toc transfer to SUV, Rate [1]: 0.154 ± 0.012 s⁻¹
- Rate of NBD-Toc transfer to SUV, Rate^mut/Rate^wt [1]: 121%
- Rate of NBD-Toc transfer to LUV, Rate [2]: 0.016 ± 0.002 s⁻¹
- Rate of NBD-Toc transfer to LUV, Rate^mut/Rate^wt [2]: 100%
- Ads^mut/Ads^wt (0.50 μM injection) [3]: 0.93
- Ads^mut/Ads^wt (1.0 μM injection) [3]: 1.14

B5: M209A: α-TTP mutant, Met209 to Ala (protein, UniProt P49638 1-278, looked up, variant M209A)
Alpha-tocopherol transfer …: MAEARSQPSAGPQLNALPDHSPLLQPGLAALRRRAREAGVPLAPLPLTDSFLLRFLRARDFDLDLAWRLLKNYYKWRAECPEISADLHPRSIIGLLKAGYHGVLRSRDPTGSKVLIYRIAHWDPKVFTAYDVFRVSLITSELIVQEVETQRNGIKAIFDLEGWQFSHAFQITPSVAKKIAAVLTDSFPLKVRGIHLINEPVIFHAVFSAIKPFLTEKIKERIHMHGNNYKQSLLQHFPDILPLEYGGEEFSMEDICQEWTNFIMKSEDYLSSISESIQ
- Rate of NBD-Toc transfer to SUV, Rate [1]: 0.140 ± 0.012 s⁻¹
- Effect on rate of NBD-Toc transfer to SUVs (in words) ([1]; compared with wild type or single mutants): essentially no effect
- Rate of NBD-Toc transfer to SUV, Rate^mut/Rate^wt [1]: 110%
- Rate of NBD-Toc transfer to LUV, Rate [2]: 0.025 ± 0.005 s⁻¹
- Rate of NBD-Toc transfer to LUV, Rate^mut/Rate^wt [2]: 156%
- Ads^mut/Ads^wt (0.50 μM injection) [3]: 1.01
- Ads^mut/Ads^wt (1.0 μM injection) [3]: 1.12
